The text below walks through data of ChEMBL document CHEMBL4513216, “Probing the Open Global Health Chemical Diversity Library for Multistage-Active Starting Points for Next-Generation Antimalarials” (ACS Infect Dis, 2020).

The nature of the data set: Toxicity liver stage against HepG2, at 10uM. Format: cell-based. The following applies: human, HepG2-A16-CD81EGFP cells; read-out: INHIBITION
Further details: test concentration 10 uM, cell line HepG2-A16-CD81EGFP. Put shortly: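 Uninfected HepG2-A16-CD81EGFP cells, 3 × 10^3 per well, 1536-well, plated on prespotted compound at 10 μM final, parasite-free screening media added to match infected plates; puromycin 10 μM positive, DMSO 0.5% negative; run in parallel with 48 h PbLuc assay at 37 °C, 5% CO2; viability by CellTiter-Glo luminescence, normalized to controls.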
Take `FC(F)(F)c1ccc2nc([C@H]3CCN(C4CCC4)C3)[nH]c2c1`: the cytotoxicity at 10 µM is 8.04%.

Consider `CNCc1cn(C[C@H]2C[C@@H]3CCN2C[C@@H]3C(=O)NC2CCCCC2)nn1`, for which the cytotoxicity at 10 µM was found to be 1.73%.

Take `Cn1cnc2cc(CCC(=O)Nc3nc[nH]n3)ccc21`: the cytotoxicity at 10 µM was 4.44%.

With `CN1C(=O)CC2(CCN(Cc3cnn(C)c3)CC2)c2ccccc21`, the cytotoxicity at 10 µM is 15.7%.

For the molecule `Cc1cnc(CNC(=O)c2cc3c(s2)CCN3S(C)(=O)=O)cn1`, the cytotoxicity at 10 µM was 2.22%.

For `CCc1c(C(=O)O)nnn1-c1ccc(C)cc1C`, the cytotoxicity at 10 µM is -5.11%.

As to `Cc1cc(-c2cnc(N3CCNC(=O)C3)nc2-c2cccnc2C)on1`, the cytotoxicity at 10 µM was -6.9%.

For `Cc1ccc(-c2cc(N)c(=O)n(CC(=O)NCC3CCCCC3)n2)s1`, the cytotoxicity at 10 µM amounted to 2.44%.

For `O=C(Cc1ccc2c(c1)CCC2)NC1CCN(Cc2ccccc2)CC1`, the cytotoxicity at 10 µM turned out to be 1.88%.

For `CCOc1cc(Cl)ccc1CNC(=O)c1ccc(=O)n(C)c1`, the cytotoxicity at 10 µM was -4.01%.

With `COc1cccc(CN(C)C(C)C(=O)Nc2nc(C)c(C)s2)c1` (stereo not drawn), the cytotoxicity at 10 µM came out at 9.74%.

Take `CCc1cnc(CN(C)C(=O)NC2CCN(CC3CC3)C2)s1` (stereo not drawn): the cytotoxicity at 10 µM was -3.86%.

On to `CC(C)C(=O)N1CCN(CCOc2cccc(C#N)c2)CC1`, for which the cytotoxicity at 10 µM came to 10.8%.

Consider `Cc1cc(F)c(S(=O)(=O)Nc2ccn(CCC#N)n2)cc1F`, for which the cytotoxicity at 10 µM turned out to be 17.3%.

As to `Cc1cccc(N2CCN(C(=O)CCCC(=O)N(C)C)C(C)C2)n1` (stereo not drawn), the cytotoxicity at 10 µM was 14.6%.

`CCS(=O)(=O)NCCNCc1cc(F)ccc1Br`: the cytotoxicity at 10 µM came to 1.58%.

`CC(C)C(=O)N1CCN(CC(O)c2cc(Cl)ccc2Cl)CC1` (stereo not drawn): the cytotoxicity at 10 µM stood at 3.41%.

As for `O=C(c1cnccn1)N1CCc2c(COCC3CC3)cncc2C1`, the cytotoxicity at 10 µM is -72.4%.

On to `O=C(c1ccccn1)N1CC[C@@H](N2CCOCC2)[C@@H]1Cc1ccccc1`, for which the cytotoxicity at 10 µM was -77.9%.

Take `CS(=O)(=O)NCc1nnc2n1CCN(CC1CC1)C2`: the cytotoxicity at 10 µM is -0.285%.

For the molecule `O=C(O)[C@@H]1CN(C(=O)CSCCN2CCCC2)C[C@H]1c1ccccc1`, the cytotoxicity at 10 µM was -12.1%.

Turning to `COc1cc(C2CC(=O)NCc3nc4sccn4c32)cc(OC)c1O` (stereo not drawn), the cytotoxicity at 10 µM was -0.966%.

Take `CCCOc1cc(Cl)c(CN2CCNC(C(=O)NC3CC3)C2)cc1OC` (stereo not drawn): the cytotoxicity at 10 µM is 0.508%.

Turning to `Cc1ncsc1CCCNC(=O)C1CC2(CCNCC2)CN1C` (stereo not drawn), the cytotoxicity at 10 µM was determined as 9.18%.

In the case of `CC(C)=CCCC1(C)CCC(=O)N(CCc2csc(N)n2)C1` (stereo not drawn), the cytotoxicity at 10 µM was -4.27%.

For the molecule `COCc1nc(CNC(=O)C(C)n2ccnc2C(C)C)no1` (stereo not drawn), the cytotoxicity at 10 µM is -0.376%.

For `Cc1c(-c2c(-c3ccccc3)ncn2[C@@H](C(=O)O)[C@H](C)O)cnn1C`, the cytotoxicity at 10 µM was -7.67%.

As to `CCc1ccc(NC(=O)C2CCN(C(=O)COC)CC2)cc1`, the cytotoxicity at 10 µM came out at 0.929%.

With `O=C(CN1CCCC(c2ccc(C(=O)O)cc2)C1)NC1CC1` (stereo not drawn), the cytotoxicity at 10 µM was -9.87%.

Take `CCOc1ccccc1C(CC(=O)Nc1ncc(C)s1)NC(C)=O` (stereo not drawn): the cytotoxicity at 10 µM is -15.3%.

With `Cc1ccc(CN2CCc3nnc(COCCN(C)C)n3CC2)o1`, the cytotoxicity at 10 µM was found to be 2.9%.

Turning to `COCCN1CCCC2(CCN(c3ccsc3)C2=O)C1` (stereo not drawn), the cytotoxicity at 10 µM was -79.6%.

Regarding `Cc1noc(C)c1CN1CC[C@H]2OCC[C@@]2(C(=O)N2CCCC2)C1`, the cytotoxicity at 10 µM is -70.7%.

Take `Cc1ccccc1C(=O)N1Cc2c(Cn3ccnc3)nn(C)c2C1`: the cytotoxicity at 10 µM is -72.1%.

With `Fc1ccc(CN2CC[C@H]3O[C@@H](COCc4cccnc4)CC[C@H]32)cc1`, the cytotoxicity at 10 µM is -70%.

As for `Cc1noc(C)c1CN1C[C@@H]2COC[C@@H](C(=O)N3CCCCO3)[C@@H]2C1`, the cytotoxicity at 10 µM is -71.7%.

Consider `Cc1noc(C)c1CN1CC2(CCCCN2C)CC1=O` (stereo not drawn), for which the cytotoxicity at 10 µM turned out to be 2.75%.

Turning to `c1cncc(OCC2CN(Cc3ccsc3)Cc3nccn3C2)c1` (stereo not drawn), the cytotoxicity at 10 µM was -72.4%.
